By IC50 is commonly meant the point on the concentration scale where inhibition reaches its midpoint. A higher IC50 goes with weaker potency. The term inhibition denotes the change of the read-out against control, counted positive when it falls.

The results in this text go back to ChEMBL document CHEMBL4145462, “Nitrogen-containing ecdysteroid derivatives vs. multi-drug resistance in cancer: Preparation and antitumor activity of oximes, oxime ethers and a lactam” (Eur J Med Chem, 2018).

Bounds are passed on as bounds.

ABCB1 (P-glycoprotein), sequence (P08183 whole entry): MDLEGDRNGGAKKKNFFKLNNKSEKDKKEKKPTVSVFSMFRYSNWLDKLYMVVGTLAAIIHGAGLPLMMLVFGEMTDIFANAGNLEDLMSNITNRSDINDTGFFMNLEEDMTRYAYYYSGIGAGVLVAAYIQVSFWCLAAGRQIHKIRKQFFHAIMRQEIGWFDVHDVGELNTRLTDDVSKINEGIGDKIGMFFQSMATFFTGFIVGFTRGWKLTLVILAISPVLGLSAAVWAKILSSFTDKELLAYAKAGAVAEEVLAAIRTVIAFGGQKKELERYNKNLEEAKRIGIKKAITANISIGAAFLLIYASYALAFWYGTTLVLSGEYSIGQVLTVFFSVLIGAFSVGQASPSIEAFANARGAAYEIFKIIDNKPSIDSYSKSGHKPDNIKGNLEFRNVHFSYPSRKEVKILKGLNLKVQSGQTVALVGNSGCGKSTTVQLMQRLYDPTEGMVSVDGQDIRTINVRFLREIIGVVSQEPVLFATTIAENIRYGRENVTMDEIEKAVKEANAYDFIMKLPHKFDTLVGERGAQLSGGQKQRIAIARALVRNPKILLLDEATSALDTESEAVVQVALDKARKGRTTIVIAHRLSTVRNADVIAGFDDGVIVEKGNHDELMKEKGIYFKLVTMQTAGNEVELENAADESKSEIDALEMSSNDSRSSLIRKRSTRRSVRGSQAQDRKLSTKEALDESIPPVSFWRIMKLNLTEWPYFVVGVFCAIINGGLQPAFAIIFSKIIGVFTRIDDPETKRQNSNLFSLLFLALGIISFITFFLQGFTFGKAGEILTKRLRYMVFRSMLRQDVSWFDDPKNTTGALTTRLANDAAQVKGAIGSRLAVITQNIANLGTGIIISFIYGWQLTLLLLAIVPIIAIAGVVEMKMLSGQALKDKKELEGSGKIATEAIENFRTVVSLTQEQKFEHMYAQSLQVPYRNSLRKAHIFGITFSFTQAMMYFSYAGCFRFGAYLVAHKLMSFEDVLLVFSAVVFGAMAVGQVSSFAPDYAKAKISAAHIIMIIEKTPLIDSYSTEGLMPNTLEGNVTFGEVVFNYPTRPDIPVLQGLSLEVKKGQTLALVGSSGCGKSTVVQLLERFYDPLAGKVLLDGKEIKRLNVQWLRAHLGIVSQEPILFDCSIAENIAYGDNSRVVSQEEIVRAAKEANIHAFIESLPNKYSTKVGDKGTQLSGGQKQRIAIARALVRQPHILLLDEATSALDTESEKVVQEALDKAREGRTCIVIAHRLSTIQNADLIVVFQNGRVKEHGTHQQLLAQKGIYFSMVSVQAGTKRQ

One data set concerns HeLa. Nature of the data set: Antiproliferative activity against human HeLa cells after 72 hrs by MTT assay. The data set is classed as functional, cell-based.
Settings: not given
A digest of the protocol: (§1)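 Cells grown in MEM with 10% FCS, 1% non-essential amino acids and 1% penicillin-streptomycin. Seeded at 5000 cells/well, exposed to 0.1–30.0 µM compound for 72 h. MTT (5 mg/ml solution) was then added for 4 h, formazan dissolved in DMSO, and absorbance read at 545 nm. Cisplatin served as positive control. IC50 came from sigmoidal dose–response fits (log inhibitor vs normalized response, variable slope).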
`C=CCO/N=C1/C=C2[C@H](CC[C@]3(C)[C@@H]([C@@]4(C)OC(C)(C)O[C@@H]4CCC(C)(C)O)CC[C@@]23O)[C@@]2(C)C[C@@H]3OC(C)(C)O[C@@H]3C[C@@H]12` showed an IC50 of 17.6 µM.

The next data set has as its system SiHa. Nature of the data set: Antiproliferative activity against human SiHa cells after 72 hrs by MTT assay.
Settings: not given
The data set is classed as functional, cell-based. An outline of the steps:
as §1
On the technique in general: Tetrazolium assays rely on reduction of a dye to a coloured formazan, in cell work by metabolically active cells.
`C=CCO/N=C1/C=C2[C@H](CC[C@]3(C)[C@@H]([C@@]4(C)OC(C)(C)O[C@@H]4CCC(C)(C)O)CC[C@@]23O)[C@@]2(C)C[C@@H]3OC(C)(C)O[C@@H]3C[C@@H]12` gave an IC50 of over 30 µM.

The subject of another data set is MDA-MB-231. Nature of the data set: Antiproliferative activity against human MDA-MB-231 cells after 72 hrs by MTT assay. The data set is classed as functional, cell-based. To be noted: MDA-MB-231, 72 h. A digest of the protocol: as §1
On to `C=CCO/N=C1/C=C2[C@H](CC[C@]3(C)[C@@H]([C@@]4(C)OC(C)(C)O[C@@H]4CCC(C)(C)O)CC[C@@]23O)[C@@]2(C)C[C@@H]3OC(C)(C)O[C@@H]3C[C@@H]12`, for which the 50% inhibitory concentration (IC50) amounted to 26.9 µM.

For the next data set, the system named is MCF7. Nature of the data set: Antiproliferative activity against human MCF7 cells after 72 hrs by MTT assay. The note with it: MCF7, 72 h. It is filed as functional, cell-based. An outline of the steps: as §1
With `C=CCO/N=C1/C=C2[C@H](CC[C@]3(C)[C@@H]([C@@]4(C)OC(C)(C)O[C@@H]4CCC(C)(C)O)CC[C@@]23O)[C@@]2(C)C[C@@H]3OC(C)(C)O[C@@H]3C[C@@H]12`, 17.2 µM corresponded to half-maximal inhibition (IC50).

Tested on in another data set: not listed separately
The data set can be described thus: Cytotoxicity against mouse L5178 cells expressing human ABCB1 after 48 hrs by MTT assay. The data set is classed as functional, cell-based. To be noted: L5178, 48 h. A digest of the protocol: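 Parental mouse lymphoma L5178 and the MDR line made by pHa MDR1/A retrovirus transfection, selected with 60 µg/L colchicine. Grown in McCoy's 5A with horse serum at 37°C, 5% CO2. 5 x 10^4 cells/well, serial compound dilutions, 48 h. MTT added to 0.5 mg/mL final for 4 h, then 10% SDS in 0.01 M HCl overnight, OD read at 540 and 630 nm. IC50 taken as median cytotoxic activity (Dm) from control lanes of checkerboard plates, n=2.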
`C=CCO/N=C1/C=C2[C@H](CC[C@]3(C)[C@@H]([C@@]4(C)OC(C)(C)O[C@@H]4CCC(C)(C)O)CC[C@@]23O)[C@@]2(C)C[C@@H]3OC(C)(C)O[C@@H]3C[C@@H]12` showed an IC50 of 49.3 µM.

The next data set deals with ABCB1 (P-glycoprotein) (Homo sapiens, UniProt P08183). Nature of the data set: Inhibition of human ABCB1 expressed in mouse L5178 cells assessed as increase in rhodamine-123 accumulation at 20 uM after 10 mins by flow cytometric analysis relative to control. The data set is classed as cell-based. The note with it: mouse L5178 cells expressing human ABCB1, probe rhodamine-123. An outline of the steps:
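Cells at 2 × 10^6/mL were preincubated 10 min with compound. Rhodamine 123 then added to 5.2 µM final, 20 min at 37 °C. Cells washed twice in PBS, resuspended and read by flow cytometry. Percent inhibition was scaled between MDR-cell accumulation (0%) and parental L5178 accumulation (100%). Controls: 100 nM tariquidar (positive) and 2% DMSO (negative).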
In general terms: Flow cytometry measures light scatter and fluorescence of single cells or particles in a stream.
Regarding `C=CCO/N=C1/C=C2[C@H](CC[C@]3(C)[C@@H]([C@@]4(C)OC(C)(C)O[C@@H]4CCC(C)(C)O)CC[C@@]23O)[C@@]2(C)C[C@@H]3OC(C)(C)O[C@@H]3C[C@@H]12`, the inhibition at 10 min, 20 µM was 81.8%.

Tested on in a further data set: not listed separately
The data set can be described thus: Synergistic cytotoxicity against mouse L5178 cells assessed as combination index at ED50 using 150:1 test compound to doxorubicin ratio after 48 hrs by MTT-based checkerboard microplate method. The data set is classed as functional.
Settings: not given
A digest of the protocol:
(§2)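 Checkerboard microplate combinations of compound with doxorubicin at constant molar ratios. 5 × 10^4 cells/well in McCoy's 5A, 48 h at 37°C, 5% CO2. MTT added to 0.5 mg/mL final for 4 h, SDS/HCl overnight, OD read at 540 and 630 nm. Combination indices derived per ratio for 50%, 75% and 90% growth inhibition by median-effect analysis.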
In the case of `C=CCO/N=C1/C=C2[C@H](CC[C@]3(C)[C@@H]([C@@]4(C)OC(C)(C)O[C@@H]4CCC(C)(C)O)CC[C@@]23O)[C@@]2(C)C[C@@H]3OC(C)(C)O[C@@H]3C[C@@H]12`, the CI was found to be 0.17.

Tested on in the next data set: not listed separately
The data set can be described thus: Synergistic cytotoxicity against mouse L5178 cells expressing human ABCB1 assessed as combination index at ED50 using 15:1 test compound to doxorubicin ratio after 48 hrs by MTT-based checkerboard microplate method.
Settings: not given
The data set is classed as functional. An outline of the steps:
as §2
For the molecule `C=CCO/N=C1/C=C2[C@H](CC[C@]3(C)[C@@H]([C@@]4(C)OC(C)(C)O[C@@H]4CCC(C)(C)O)CC[C@@]23O)[C@@]2(C)C[C@@H]3OC(C)(C)O[C@@H]3C[C@@H]12`, the CI stood at 0.17.

Tested on in a further data set: not listed separately
The data set can be described thus: Synergistic cytotoxicity against mouse L5178 cells assessed as combination index at ED90 using 150:1 test compound to doxorubicin ratio after 48 hrs by MTT-based checkerboard microplate method. The data set is classed as functional.
Settings: not given
An outline of the steps: as §2
For the molecule `C=CCO/N=C1/C=C2[C@H](CC[C@]3(C)[C@@H]([C@@]4(C)OC(C)(C)O[C@@H]4CCC(C)(C)O)CC[C@@]23O)[C@@]2(C)C[C@@H]3OC(C)(C)O[C@@H]3C[C@@H]12`, the CI is given as 1.31.

Tested on in a further data set: not listed separately
The data set can be described thus: Synergistic cytotoxicity against mouse L5178 cells expressing human ABCB1 assessed as combination index at ED75 using 15:1 test compound to doxorubicin ratio after 48 hrs by MTT-based checkerboard microplate method. It is filed as functional.
Settings: not given
An outline of the steps: as §2
On to `C=CCO/N=C1/C=C2[C@H](CC[C@]3(C)[C@@H]([C@@]4(C)OC(C)(C)O[C@@H]4CCC(C)(C)O)CC[C@@]23O)[C@@]2(C)C[C@@H]3OC(C)(C)O[C@@H]3C[C@@H]12`, for which the CI amounted to 0.16.

Tested on in a further data set: not listed separately
The data set can be described thus: Synergistic cytotoxicity against mouse L5178 cells expressing human ABCB1 assessed as combination index at ED50 using 30:1 test compound to doxorubicin ratio after 48 hrs by MTT-based checkerboard microplate method. It is filed as functional.
Settings: not given
An outline of the steps: as §2
`C=CCO/N=C1/C=C2[C@H](CC[C@]3(C)[C@@H]([C@@]4(C)OC(C)(C)O[C@@H]4CCC(C)(C)O)CC[C@@]23O)[C@@]2(C)C[C@@H]3OC(C)(C)O[C@@H]3C[C@@H]12`: the CI is 0.21.

Tested on in another data set: not listed separately
Nature of the data set: Synergistic cytotoxicity against mouse L5178 cells expressing human ABCB1 assessed as combination index at ED90 using 30:1 test compound to doxorubicin ratio after 48 hrs by MTT-based checkerboard microplate method. It is filed as functional.
Settings: not given
A digest of the protocol:
as §2
For `C=CCO/N=C1/C=C2[C@H](CC[C@]3(C)[C@@H]([C@@]4(C)OC(C)(C)O[C@@H]4CCC(C)(C)O)CC[C@@]23O)[C@@]2(C)C[C@@H]3OC(C)(C)O[C@@H]3C[C@@H]12`, the CI is 0.25.
